Test results published in ChEMBL document CHEMBL4422659, “Discovery of novel 4-phenyl-2-(pyrrolidinyl)nicotinamide derivatives as potent Nav1.1 activators” (Bioorg Med Chem Lett, 2019).
Converted amounts (≈) assume the structure as drawn.

Tests used:
[1] = molecular target: Sodium channel protein type 1 subunit alpha (Homo sapiens) (UniProt P35498); assay: Activation of human Nav1.1 expressed in T-Rex-CHO cells assessed as change in decay time constant of channel currents at 3 uM at holding potential of -120 mV by automated patch-clamp electrophysiology assay relative to control; type: cell-based
Outline: (§1)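 Human Nav1.1 stably expressed in CHO cells; inactivation current decay time constant (tau) measured on IonWorks automated patch platform; tau given as % of control; mean of N=5 unless noted, standard deviation reported.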

[2] = molecular target: Sodium channel protein type 1 subunit alpha (Homo sapiens) (UniProt P35498); assay: Activation of human Nav1.1 expressed in T-Rex-CHO cells assessed as change in decay time constant of channel currents at 1 uM at holding potential of -120 mV by automated patch-clamp electrophysiology assay relative to control; type: cell-based; outline: as §1
[3] = molecular target: Sodium channel protein type 1 subunit alpha (Homo sapiens) (UniProt P35498); assay: Activation of human Nav1.1 expressed in T-Rex-CHO cells assessed as change in decay time constant of channel currents at 10 uM at holding potential of -120 mV by automated patch-clamp electrophysiology assay relative to control; type: cell-based; outline: as §1
[4] = molecular target: Sodium channel protein type 1 subunit alpha (Homo sapiens) (UniProt P35498); assay: Activation of human Nav1.1 expressed in T-Rex-CHO cells assessed as change in decay time constant of channel currents at 1 uM by Q-patch assay relative to control; type: cell-based
Outline: (§2)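 Human Nav1.1 in CHO cells, Q-patch automated patch clamp; current decay time constant (tau) and top current ratio expressed as % of control; mean of N=4 unless noted, standard deviation reported.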

[5] = molecular target: Sodium channel protein type 1 subunit alpha (Homo sapiens) (UniProt P35498); assay: Activation of human Nav1.1 expressed in T-Rex-CHO cells assessed as change in top peak current at 1 uM by Q-patch assay relative to control; type: cell-based; outline: as §2
[6] = molecular target: Sodium channel protein type 1 subunit alpha (Homo sapiens) (UniProt P35498); assay: Activation of human Nav1.1 expressed in T-Rex-CHO cells assessed as change in decay time constant of channel currents at 0.3 uM at holding potential of -120 mV by automated patch-clamp electrophysiology assay relative to control; type: cell-based; outline: as §1
[7] = molecular target: Sodium channel protein type 1 subunit alpha (Homo sapiens) (UniProt P35498); assay: Activation of human Nav1.1 expressed in T-Rex-CHO cells assessed as change in decay time constant of channel currents at 0.03 uM by Q-patch assay relative to control; type: cell-based; outline: as §2
[8] = molecular target: Sodium channel protein type 1 subunit alpha (Homo sapiens) (UniProt P35498); assay: Activation of human Nav1.1 expressed in T-Rex-CHO cells assessed as change in decay time constant of channel currents at 0.1 uM by Q-patch assay relative to control; type: cell-based; outline: as §2
[9] = system: human MDR1; assay: Efflux ratio of permeability across pig LLC-PK1 cells expressing human MDR1 at 1 uM after 1 hr by LC-MS/MS analysis; type: ADME, cell-based, Sus scrofa
Outline: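 Efflux ratio measured in LLC-PK1 cells over-expressing human MDR1, substrate at 1 μM.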

[10] = Drug uptake in mouse plasma at 30 mg/kg, ip measured at 1 hr by LC-MS/MS analysis; type: ADME, organism-based
Outline: (§3)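 Mice dosed 30 mg/kg intraperitoneally; plasma and brain levels measured 1 h post-dose; brain/plasma ratio computed from total concentrations in brain and plasma.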

[11] = Drug uptake in mouse brain at 30 mg/kg, ip measured at 1 hr by LC-MS/MS analysis; type: ADME, organism-based; details: read-out: Drug uptake; outline: as §3
[12] = Ratio of drug level in brain to plasma in mouse at 30 mg/kg, ip measured at 1 hr by LC-MS/MS analysis; type: ADME, organism-based; details: brain and plasma; outline: as §3
[13] = Fraction unbound in mouse brain at 30 mg/kg, ip measured at 1 hr by LC-MS/MS analysis; type: ADME, organism-based
Outline: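 Brain protein binding ratio determined for brain exposure study in mice given 30 mg/kg i.p., sampled at 1 h.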

[14] = Free drug level in mouse brain at 30 mg/kg, ip measured at 1 hr by LC-MS/MS analysis; type: ADME, organism-based; details: in vivo
Outline: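 Free brain concentration derived from total brain level 1 h after 30 mg/kg i.p. in mice and the brain protein binding ratio.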

[15] = molecular target: Sodium channel protein type 2 subunit alpha (Homo sapiens) (UniProt Q99250); assay: Activation of human Nav1.2 expressed in T-Rex-CHO cells assessed as change in decay time constant of channel currents at 1 uM at holding potential of -120 mV by automated patch-clamp electrophysiology assay relative to control; type: cell-based
[16] = molecular target: Sodium channel protein type 3 subunit alpha (Homo sapiens) (UniProt Q9NY46); assay: Activation of human Nav1.3 expressed in CHO cells assessed as change in decay time constant of channel currents at 1 uM at holding potential of -120 mV by automated patch-clamp electrophysiology assay relative to control; type: cell-based
[17] = molecular target: T1, Sodium channel protein type 5 subunit alpha (Homo sapiens, UniProt Q14524); assay: Activation of human Nav1.5 expressed in T-Rex-CHO cells assessed as change in decay time constant of channel currents at 1 uM at holding potential of -120 mV by automated patch-clamp electrophysiology assay relative to control; type: cell-based
[18] = molecular target: Sodium channel protein type 8 subunit alpha (Homo sapiens) (UniProt Q9UQD0); assay: Activation of human Nav1.6 expressed in T-Rex-CHO cells assessed as change in decay time constant of channel currents at 1 uM at holding potential of -120 mV by automated patch-clamp electrophysiology assay relative to control; type: cell-based
[19] = molecular target: Sodium channel protein type 2 subunit alpha (Homo sapiens) (UniProt Q99250); assay: Activation of human Nav1.2 expressed in T-Rex-CHO cells assessed as change in peak current at 1 uM by Q-patch assay relative to control; type: cell-based
[20] = molecular target: Sodium channel protein type 3 subunit alpha (Homo sapiens) (UniProt Q9NY46); assay: Activation of human Nav1.3 expressed in CHO cells assessed as change in peak current at 1 uM by Q-patch assay relative to control; type: cell-based
[21] = molecular target: T1, Sodium channel protein type 5 subunit alpha; assay: Activation of human Nav1.5 expressed in T-Rex-CHO cells assessed as change in peak current at 1 uM by Q-patch assay relative to control; type: cell-based
[22] = molecular target: Sodium channel protein type 8 subunit alpha (Homo sapiens) (UniProt Q9UQD0); assay: Activation of human Nav1.6 expressed in T-Rex-CHO cells assessed as change in peak current at 1 uM by Q-patch assay relative to control; type: cell-based
[23] = molecular target: Sodium channel protein type 1 subunit alpha (Homo sapiens) (UniProt P35498); assay: Activation of human Nav1.1 expressed in T-Rex-CHO cells assessed as change in decay time constant of channel currents at 0.3 uM by Q-patch assay relative to control; type: cell-based; outline: as §2
[24] = molecular target: Sodium channel protein type 1 subunit alpha (Homo sapiens) (UniProt P35498); assay: Activation of human Nav1.1 expressed in T-Rex-CHO cells assessed as change in decay time constant of channel currents at 30 uM at holding potential of -120 mV by automated patch-clamp electrophysiology assay relative to control; type: cell-based; outline: as §1
[25] = molecular target: Sodium channel protein type 1 subunit alpha (Homo sapiens) (UniProt P35498); assay: Activation of human Nav1.1 expressed in T-Rex-CHO cells assessed as change in decay time constant of channel currents at 3 uM by Q-patch assay relative to control; type: cell-based; outline: as §2
[26] = molecular target: Sodium channel protein type 1 subunit alpha (Homo sapiens) (UniProt P35498); assay: Activation of human Nav1.1 expressed in T-Rex-CHO cells assessed as change in decay time constant of channel currents at 10 uM by Q-patch assay relative to control; type: cell-based; outline: as §2
[27] = 1-octanol/water partition co-efficient, log D of the compound at pH 7.4 by chromatographic analysis; type: physicochemical
[28] = Aqueous solubility of compound at pH 6.8 by UV absorbance method; type: physicochemical; details: buffer
Outline: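 Solubility determined at pH 6.8.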

[29] = molecular target: Sodium channel protein type 1 subunit alpha (Homo sapiens) (UniProt P35498); assay: Activation of human Nav1.1 expressed in T-Rex-CHO cells assessed as change in top peak current at 3 uM by Q-patch assay relative to control; type: cell-based; outline: as §2
[30] = molecular target: Sodium channel protein type 1 subunit alpha (Homo sapiens) (UniProt P35498); assay: Activation of human Nav1.1 expressed in T-Rex-CHO cells assessed as change in top peak current at 10 uM by Q-patch assay relative to control; type: cell-based; outline: as §2

T1 sequence (Q14524 whole entry): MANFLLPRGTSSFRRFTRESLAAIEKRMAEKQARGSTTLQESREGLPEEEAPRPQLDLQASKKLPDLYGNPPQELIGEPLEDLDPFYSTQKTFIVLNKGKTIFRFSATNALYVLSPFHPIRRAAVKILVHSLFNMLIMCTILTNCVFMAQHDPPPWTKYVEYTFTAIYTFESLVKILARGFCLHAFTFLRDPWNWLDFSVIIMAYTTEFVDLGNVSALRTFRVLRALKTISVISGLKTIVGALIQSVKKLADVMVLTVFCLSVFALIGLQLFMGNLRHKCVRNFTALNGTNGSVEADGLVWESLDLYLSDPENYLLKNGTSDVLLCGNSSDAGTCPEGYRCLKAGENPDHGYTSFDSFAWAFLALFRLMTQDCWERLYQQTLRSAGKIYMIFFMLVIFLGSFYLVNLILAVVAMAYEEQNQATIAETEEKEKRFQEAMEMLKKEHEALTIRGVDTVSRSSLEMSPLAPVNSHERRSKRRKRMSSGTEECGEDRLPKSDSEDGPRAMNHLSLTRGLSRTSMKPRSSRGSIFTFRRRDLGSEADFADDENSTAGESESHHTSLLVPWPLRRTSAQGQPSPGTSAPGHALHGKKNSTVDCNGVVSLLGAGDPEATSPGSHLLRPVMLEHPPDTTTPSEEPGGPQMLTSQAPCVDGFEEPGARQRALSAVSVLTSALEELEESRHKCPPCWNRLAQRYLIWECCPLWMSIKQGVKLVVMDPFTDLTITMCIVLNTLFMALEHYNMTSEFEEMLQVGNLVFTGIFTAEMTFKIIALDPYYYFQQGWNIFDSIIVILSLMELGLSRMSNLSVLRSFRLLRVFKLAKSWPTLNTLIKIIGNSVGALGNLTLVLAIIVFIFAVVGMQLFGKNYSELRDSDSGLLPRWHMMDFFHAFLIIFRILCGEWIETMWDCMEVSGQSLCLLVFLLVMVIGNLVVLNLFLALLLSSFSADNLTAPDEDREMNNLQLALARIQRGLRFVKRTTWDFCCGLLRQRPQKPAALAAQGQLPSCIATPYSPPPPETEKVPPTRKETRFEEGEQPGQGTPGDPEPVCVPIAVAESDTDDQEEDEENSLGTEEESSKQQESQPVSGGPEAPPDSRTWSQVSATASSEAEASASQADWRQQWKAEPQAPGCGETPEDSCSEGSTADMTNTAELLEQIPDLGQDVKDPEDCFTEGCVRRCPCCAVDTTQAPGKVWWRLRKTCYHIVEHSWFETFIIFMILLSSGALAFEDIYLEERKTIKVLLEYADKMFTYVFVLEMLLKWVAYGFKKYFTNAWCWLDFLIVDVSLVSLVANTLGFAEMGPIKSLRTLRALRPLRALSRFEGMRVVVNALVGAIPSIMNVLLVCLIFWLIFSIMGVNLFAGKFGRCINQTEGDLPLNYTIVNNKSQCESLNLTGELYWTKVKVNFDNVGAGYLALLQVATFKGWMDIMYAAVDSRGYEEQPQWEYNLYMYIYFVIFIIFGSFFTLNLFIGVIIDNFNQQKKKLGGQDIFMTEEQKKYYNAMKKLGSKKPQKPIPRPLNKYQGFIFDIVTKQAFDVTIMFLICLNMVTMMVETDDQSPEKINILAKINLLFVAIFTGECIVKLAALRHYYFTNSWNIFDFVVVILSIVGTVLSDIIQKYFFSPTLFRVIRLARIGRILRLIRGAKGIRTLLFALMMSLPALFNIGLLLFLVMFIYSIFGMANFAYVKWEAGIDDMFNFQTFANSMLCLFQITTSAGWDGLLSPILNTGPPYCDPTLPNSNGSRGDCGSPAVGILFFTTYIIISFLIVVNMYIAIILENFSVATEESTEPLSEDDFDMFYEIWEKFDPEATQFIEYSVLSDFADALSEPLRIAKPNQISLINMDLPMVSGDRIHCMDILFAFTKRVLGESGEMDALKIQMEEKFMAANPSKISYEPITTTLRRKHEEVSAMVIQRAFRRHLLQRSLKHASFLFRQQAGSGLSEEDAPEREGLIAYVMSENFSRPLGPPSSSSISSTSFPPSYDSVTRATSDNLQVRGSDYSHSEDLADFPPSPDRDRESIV
Sodium channel protein type 2 subunit alpha (Homo sapiens), sequence (Q99250 whole entry, looked up): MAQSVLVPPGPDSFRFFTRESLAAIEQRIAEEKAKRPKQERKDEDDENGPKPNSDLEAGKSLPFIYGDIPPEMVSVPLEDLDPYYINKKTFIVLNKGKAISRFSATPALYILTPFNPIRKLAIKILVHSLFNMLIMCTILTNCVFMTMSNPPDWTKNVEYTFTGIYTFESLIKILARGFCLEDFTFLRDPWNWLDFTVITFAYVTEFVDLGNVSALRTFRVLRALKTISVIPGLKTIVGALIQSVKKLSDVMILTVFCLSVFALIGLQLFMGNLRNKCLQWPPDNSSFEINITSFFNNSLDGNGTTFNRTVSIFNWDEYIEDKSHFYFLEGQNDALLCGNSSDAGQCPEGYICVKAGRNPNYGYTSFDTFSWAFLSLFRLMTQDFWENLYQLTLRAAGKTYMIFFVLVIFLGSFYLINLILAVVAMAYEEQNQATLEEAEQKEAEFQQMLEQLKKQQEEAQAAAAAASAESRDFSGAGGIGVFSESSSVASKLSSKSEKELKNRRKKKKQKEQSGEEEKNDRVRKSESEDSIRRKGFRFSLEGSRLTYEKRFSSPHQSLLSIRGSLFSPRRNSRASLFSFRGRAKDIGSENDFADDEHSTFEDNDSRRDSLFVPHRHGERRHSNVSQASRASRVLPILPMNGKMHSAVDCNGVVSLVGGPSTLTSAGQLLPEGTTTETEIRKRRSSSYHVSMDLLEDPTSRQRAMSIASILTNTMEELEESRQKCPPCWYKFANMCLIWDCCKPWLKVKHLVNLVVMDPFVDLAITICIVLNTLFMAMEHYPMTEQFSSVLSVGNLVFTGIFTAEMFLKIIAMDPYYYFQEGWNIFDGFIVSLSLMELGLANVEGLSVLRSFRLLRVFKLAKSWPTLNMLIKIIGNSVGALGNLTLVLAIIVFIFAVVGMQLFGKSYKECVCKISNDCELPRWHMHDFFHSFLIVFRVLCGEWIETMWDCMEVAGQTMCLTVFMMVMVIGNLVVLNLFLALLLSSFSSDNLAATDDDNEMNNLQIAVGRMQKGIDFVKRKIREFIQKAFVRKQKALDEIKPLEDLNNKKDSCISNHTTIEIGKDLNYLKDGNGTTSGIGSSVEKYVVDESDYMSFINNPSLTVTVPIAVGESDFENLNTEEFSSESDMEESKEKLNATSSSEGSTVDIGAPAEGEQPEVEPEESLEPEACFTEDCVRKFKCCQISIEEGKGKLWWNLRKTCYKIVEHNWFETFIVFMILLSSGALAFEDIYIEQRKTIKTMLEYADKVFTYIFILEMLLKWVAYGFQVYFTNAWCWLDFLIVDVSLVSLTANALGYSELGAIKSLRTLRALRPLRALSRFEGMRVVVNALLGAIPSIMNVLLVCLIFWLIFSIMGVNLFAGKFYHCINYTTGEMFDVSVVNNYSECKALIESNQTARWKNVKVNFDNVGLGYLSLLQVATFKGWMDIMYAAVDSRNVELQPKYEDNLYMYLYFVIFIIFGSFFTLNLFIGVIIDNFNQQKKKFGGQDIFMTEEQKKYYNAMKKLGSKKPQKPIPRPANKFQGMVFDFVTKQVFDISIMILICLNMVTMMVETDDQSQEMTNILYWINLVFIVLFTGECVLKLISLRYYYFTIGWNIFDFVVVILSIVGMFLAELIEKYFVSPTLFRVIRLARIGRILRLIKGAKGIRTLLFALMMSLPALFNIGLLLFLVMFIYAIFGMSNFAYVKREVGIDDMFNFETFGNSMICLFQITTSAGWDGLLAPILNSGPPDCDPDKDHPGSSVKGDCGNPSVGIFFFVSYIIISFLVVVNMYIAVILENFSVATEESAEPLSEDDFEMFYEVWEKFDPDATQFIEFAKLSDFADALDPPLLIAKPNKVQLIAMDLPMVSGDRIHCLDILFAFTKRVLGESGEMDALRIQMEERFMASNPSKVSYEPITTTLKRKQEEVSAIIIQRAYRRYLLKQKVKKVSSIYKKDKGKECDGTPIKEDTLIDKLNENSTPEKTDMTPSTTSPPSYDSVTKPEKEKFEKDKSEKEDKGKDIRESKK

## CC(C)c1ccc(NC(=O)c2c(-c3ccc(F)cc3)ncnc2N2CC[C@H](F)C2)cn1
[1]
  Activity: 197%
[2]
  Activity: 93%

## CC(C)c1ccc(NC(=O)c2c(-c3ccc(Cl)cc3)ncnc2N2CC[C@@H](F)C2)cn1
[1]
  Activity: 145%
[3]
  Activity: 162%

## CCN(CC)c1ncnc(-c2ccc(Cl)cc2)c1C(=O)Nc1ccc(C(C)C)nc1
[1]
  Activity: 96%
[3]
  Activity: 74%

## CC(C)c1ccc(NC(=O)c2c(-c3ccc(Cl)cc3)ncnc2N2CCCC2)cn1
[1]
  Activity: 140%
[3]
  Activity: 257%

## CC(C)c1ccc(NC(=O)c2c(-c3ccco3)ncnc2N2CC[C@H](F)C2)cn1
[1]
  Activity: 98%
[2]
  Activity: 86%

## CC(C)c1ccc(NC(=O)c2c(-c3cccc(F)c3)ncnc2N2CC[C@H](F)C2)cn1
[1]
  Activity: 271%
[2]
  Activity: 111%

## CC(C)c1ccc(NC(=O)c2c(-c3cc(F)ccc3F)ccnc2N2CC[C@H](F)C2)cn1
[4]
  Activity: 1900%
[5]
  Activity: 144%
[6]
  Activity: 176%
[7]
  Activity: 255%
[8]
  Activity: 1200%
[9]
  efflux ratio at 1 h, 1 µM: 1
[10]
  concentration at 1 h: 968 ng/mL
[11]
  concentration at 1 h: 193 ng/g
[12]
  Kp at 1 h: 0.2
[13]
  fraction unbound at 1 h: 0.029
[14]
  Drug uptake(free): 13 nM
[15]
  Activity: 106%
[16]
  Activity: 826%
[17]
  Activity: 108%
[18]
  Activity: 102%
[19]
  Activity: 94%
[20]
  Activity: 129%
[21]
  Activity: 94%
[22]
  Activity: 100%
[2]
  Activity: 492%

## CC(C)c1ccc(NC(=O)c2c(-c3ccc(Cl)cc3)ncnc2N2CCC(F)(F)C2)cn1
[1]
  Activity: 184%
[3]
  Activity: 131%

## CC(C)c1ccc(NC(=O)c2c(-c3ccc(Cl)cc3)ncnc2N2CCC2)cn1
[1]
  Activity: 111%
[3]
  Activity: 90%

## CC(C)c1ccc(NC(=O)c2c(-c3cc(F)ccc3F)ncnc2N2CC[C@H](F)C2)cn1
[1]
  Activity: 714%
[4]
  Activity: 1900%
[23]
  Activity: 853%
[6]
  Activity: 135%
[7]
  Activity: 124%
[8]
  Activity: 193%
[2]
  Activity: 260%

## Cc1cc(C)c(NC(=O)c2c(-c3ccc(Cl)cc3)noc2N2CCOCC2)c(C)c1
[1]
  Activity: 99%
[3]
  Activity: 102%
[24]
  Activity: 138%
[4]
  Activity: 113%
[25]
  Activity: 120%
[26]
  Activity: 179%
[27]
  chromatographic logD: 3.43
[28]
  solubility: 0.9 µg/mL (≈ 2.11 µM)
[5]
  Activity: 92%
[29]
  Activity: 86%
[30]
  Activity: 86%

## CC(C)c1ccc(NC(=O)c2c(-c3ccc(Cl)cc3)ncnc2N2CCCCC2)cn1
[1]
  Activity: 110%
[3]
  Activity: 105%
